Experimental data as given in ChEMBL document CHEMBL3132830, “Discovery of a Potent Anti-tumor Agent through Regioselective Mono-N-acylation of 7H-Pyrrolo[3,2-f]quinazoline-1,3-diamine” (Medchemcomm, 2013).
Active and inactive are the calls of the source. The calls are words filed in the database; no cut-off is given here.

Columns and labels:
MDA-MB-231 = assay: Growth inhibition of human MDA-MB-231 cells after 72 hrs by MTT assay; format: functional; conditions: MDA-MB-231, 72 h
How it was run: (§1)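 MTT assay in triple-negative breast cancer cells; 72 h continuous compound exposure; top concentration tested 100 μM. GI50 is the concentration giving 50% growth inhibition over 72 h. Values are mean ± SD of at least two independent experiments, each run in duplicate.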

MDA-MB-468 = assay: Growth inhibition of human MDA-MB-468 cells after 72 hrs by MTT assay; format: functional; conditions: MDA-MB-468, 72 h; how it was run: as §1
HMEC [1] = assay: Toxicity against HMEC at 10 uM after 24 hrs by MTT assay; format: cell-based; conditions: human
How it was run: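 HMEC given a 24 h drug treatment; toxicity assessed at concentrations up to 10 μM.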

HMEC [2] = assay: Toxicity against HMEC at 10 uM after 72 hrs by MTT assay; format: cell-based; conditions: human
How it was run: (§2)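 Normal human mammary epithelial cells (HMEC) exposed to compound continuously for 72 h; toxicity read at concentrations from 0.1 μM up to 10 μM.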

HEK-293T = assay: Inhibition of CREB binding protein (unknown origin) expressed in HEK293T cells assessed as reduction in CREB-mediated gene transcription up to 10 uM by CREB reporter gene assay; format: cell-based; conditions: Homo sapiens
How it was run: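 CREB-mediated gene transcription measured with a CREB reporter assay in HEK 293T cells; compound tested at concentrations up to 10 μM.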

HMEC [3] = assay: Toxicity against HMEC up to 5 uM after 72 hrs by MTT assay; format: cell-based; conditions: human; how it was run: as §2
[4] = target: T1, Dihydrofolate reductase (Homo sapiens) (UniProt P00374); assay: Inhibition of human DHFR up to 10 uM
T1 sequence (whole entry): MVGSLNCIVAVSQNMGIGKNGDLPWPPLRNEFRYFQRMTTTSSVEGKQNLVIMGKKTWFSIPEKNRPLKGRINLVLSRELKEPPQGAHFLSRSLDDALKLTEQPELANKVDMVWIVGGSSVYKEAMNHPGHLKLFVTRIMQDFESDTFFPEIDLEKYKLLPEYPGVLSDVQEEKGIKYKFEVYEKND

HMEC [5] = assay: Toxicity against HMEC at 0.1 uM after 72hrs by MTT assay; format: cell-based; conditions: human; how it was run: as §2

Row | SMILES | GI50 (MDA-MB-231) | GI50 (MDA-MB-468) | further results
1 | Nc1nc(N)c2c(ccc3[nH]ccc32)n1 | 4.13 µM | 3.34 µM | –
2 | Nc1nc(NC(=O)c2ccc3ccccc3c2)nc2ccc3[nH]ccc3c12 | 1.6 µM | 0.44 µM | Activity (HMEC [1]): Non-toxic; Activity (HMEC [2]): Toxic; inhibition (HEK-293T): inactive; Activity (HMEC [3]): Non-toxic; inhibition [4]: inactive
3 | CC(C)(C)[Si](C)(C)OCCCCC(=O)Nc1nc(N)c2c(ccc3[nH]ccc32)n1 | 2.43 µM | 2.24 µM | –
4 | COc1cccc2c1C(=O)c1c(O)c3c(c(O)c1C2=O)C[C@@](O)(C(=O)CO)C[C@@H]3O[C@H]1C[C@H](N)[C@H](O)[C@H](C)O1 [DOXORUBICIN] | 0.15 µM | 0.085 µM | Activity (HMEC [5]): Toxic
5 | CC(C)C(=O)Nc1nc(N)nc2ccc3[nH]ccc3c12 | > 100 µM | > 100 µM | –
6 | CCC(=O)Nc1nc(N)nc2ccc3[nH]ccc3c12 | 18.7 µM | 20.3 µM | –
7 | CC(=O)Nc1nc(NC(C)=O)c2c(ccc3[nH]ccc32)n1 | > 100 µM | > 100 µM | –
8 | CCCC(=O)Nc1nc(N)c2c(ccc3[nH]ccc32)n1 | 25.5 µM | 27.4 µM | –
9 | CC(=O)Nc1nc(N)c2c(ccc3[nH]ccc32)n1 | 27.2 µM | 53.5 µM | –
10 | CC(C)C(=O)Nc1nc(N)c2c(ccc3[nH]ccc32)n1 | 39.7 µM | 29.8 µM | –
11 | CC(=O)Nc1nc(N)nc2ccc3[nH]ccc3c12 | 32.6 µM | 56.5 µM | –
12 | CC(C)(C)[Si](C)(C)OCCCCC(=O)Nc1nc(N)nc2ccc3[nH]ccc3c12 | 15.6 µM | 11.1 µM | –
13 | CCCC(=O)Nc1nc(N)nc2ccc3[nH]ccc3c12 | 26.9 µM | 26.3 µM | –
14 | Nc1nc(NC(=O)c2ccc3ccccc3c2)c2c(ccc3[nH]ccc32)n1 | 8.46 µM | 8.91 µM | –
15 | CCC(=O)Nc1nc(N)c2c(ccc3[nH]ccc32)n1 | 21.4 µM | 24.4 µM | –
